Experimental data: PubChem BioAssay AID624179 (Johns Hopkins Ion Channel Center, 2012)

Tested on: HEK293 M3R/RGS4, carbachol calcium flux, Fluo4
Assay: potency of compounds enhancing RGS4 activity – cell-based, HEK293 M3R/RGS4, calcium flux, SAR compounds, SAR follow-up (AID 624179)
Outline: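 Material: HEK293 M3R cells with induced RGS4 / Doses: 10-point concentration series / Replicates: each concentration tested in triplicate / Timing: 20 min compound pre-incubation at room temperature / Buffer or medium: HBSS-HEPES assay buffer, pH 7.4 / Also added: carbachol at EC20 / Technique: calcium flux fluorescence with Fluo-4 dye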

S=c1[nH]nc(-c2ccc(Cl)cc2)n1CC1CCCO1 (stereo not drawn)
EC50: 5.6 µM

Cc1ccc(S(=O)(=O)c2ccc(Oc3cccc(C)c3)cc2)cc1
EC50: 2.76 µM

COC(=O)C1CCCN(C(=O)c2cc(-c3ccc(C)cc3)nc3ccccc23)C1 (stereo not drawn)
EC50: 4.67 µM

CCN1CCCC1CNCc1ccccc1OCc1ccc(F)cc1 (stereo not drawn)
EC50: 7.17 µM

CC(C)Cn1c(-c2ccc(F)cc2)n[nH]c1=S
EC50: 3.16 µM

O=C(CNc1ccccc1)c1ccc([N+](=O)[O-])cc1
EC50: 6.26 µM

O=C(CNC1CCCCCC1)Nc1ccc(S(=O)(=O)NC2CC2)cc1
EC50: 5.86 µM

COC(=O)c1cccc(Nc2nc(-c3cccnc3)nc3ccccc23)c1
EC50: 2.05 µM

Cc1ccc(NC(=O)c2cc(-c3cccs3)nc3ccccc23)nc1
EC50: 3.48 µM

O=C(Nc1ccccc1N1CCN(C(=O)c2ccccc2)CC1)c1ccc(Cl)o1
EC50: 4.63 µM

CCn1cc(CN2CCC(n3nccc3NC(=O)c3ccc(OC)cc3)CC2)cn1
EC50: 2.98 µM

CCCCn1c(-c2csc(CCC)c2)n[nH]c1=S
EC50: 2.24 µM

CN(Cc1ccc(F)cc1)C(=O)C(c1ccccc1)c1ccccc1
EC50: 2.2 µM
